2 molecules from ChEMBL document CHEMBL3785029, “Synthesis and Characterization of Fatty Acid Conjugates of Niacin and Salicylic Acid” (J Med Chem, 2016) can be followed below.

As usually defined, the Cmax is the peak of the concentration-time curve.

Data set [1] is described as follows: Plasma concentration in Sprague-Dawley rat at 300 mg/kg, qd administered through oral gavage for 7 days measured 2 hrs post last dose by LC/MS/MS analysis. Type of data set: ADME, organism-based.
The nature of data set [2]: Drug uptake in Sprague-Dawley rat liver at 300 mg/kg, qd administered through oral gavage for 7 days measured 2 hrs post last dose by LC/MS/MS analysis. The data set is classed as ADME, organism-based. The following applies: read-out: Drug uptake.
In data set [3] the test system is Liver. Nature of the data set: Drug metabolism in Sprague-Dawley rat liver assessed as niacin formation at 300 mg/kg, qd administered through oral gavage for 7 days measured 2 hrs post last dose by LC/MS/MS analysis. Type of data set: ADME, organism-based. As to conditions: in vivo, BLD = below limit of detection.
Data set [4] deals with Intestine. Kind of data set: Drug metabolism in Sprague-Dawley rat intestine assessed as niacin formation at 300 mg/kg, qd administered through oral gavage for 7 days measured 2 hrs post last dose by LC/MS/MS analysis. As to conditions: in vivo. The data set is classed as ADME, organism-based.
Data set [5] deals with Liver. Kind of data set: Drug metabolism in Sprague-Dawley rat liver assessed as nicotinuric acid formation at 300 mg/kg, qd administered through oral gavage for 7 days measured 2 hrs post last dose by LC/MS/MS analysis. Type of data set: ADME, organism-based. As to conditions: in vivo.
For data set [6], the system named is Intestine. Nature of the data set: Drug metabolism in Sprague-Dawley rat intestine assessed as nicotinuric acid formation at 300 mg/kg, qd administered through oral gavage for 7 days measured 2 hrs post last dose by LC/MS/MS analysis. The data set is classed as ADME, organism-based. The following applies: in vivo.
The nature of data set [7]: Cmax in portal vein cannulated Sprague-Dawley rat at 30 mg/kg, po measured up to 140 mins. The data set is classed as ADME, organism-based. On the set-up: dose 30 mg/kg, route oral. The following applies: portal vein blood. The method, boiled down: (§1)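 Sprague Dawley rats surgically fitted with indwelling jugular vein and portal vein cannulas; oral dosing, then serial blood draws from both portal and jugular veins at 10, 20, 40 min and 1, 2, 4, 6 hr post dose; plasma analysed for parent and metabolites by LC/MS/MS.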

A short description of data set [8]: Cmax in jugular vein cannulated Sprague-Dawley rat at 30 mg/kg, po measured up to 140 mins. Type of data set: ADME, organism-based. Also on record: dose 30 mg/kg, route oral. As to conditions: jugular vein blood. The method, boiled down:
as §1

Data set [9] relates to Plasma. Nature of the data set: Metabolic stability in mouse plasma at 5 uM up to 2 hrs by LC-MS-MS analysis. The data set is classed as ADME, cell-free. The method, boiled down:
(§2)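 Plasma from each species diluted to 50% with 0.05 M PBS pH 7.4 and prewarmed to 37 °C; compound added at 5 µM final (from DMSO stock diluted in MeOH); triplicate incubations at 37 °C, sampled at 0, 30, 60, 120 min, quenched with acetonitrile containing internal standard, centrifuged, analysed by LC/MS/MS.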

Data set [10] has as its system Plasma. Kind of data set: Metabolic stability in rat plasma at 5 uM up to 2 hrs by LC-MS-MS analysis. The data set is classed as ADME, cell-free. The method, boiled down:
as §2

Data set [11] relates to Plasma. Kind of data set: Metabolic stability in beagle dog plasma at 5 uM up to 2 hrs by LC-MS-MS analysis. The data set is classed as ADME, cell-free, Canis lupus familiaris. The method, boiled down: as §2
Data set [12] concerns Rattus norvegicus. Kind of data set: AUClast in Sprague-Dawley rat assessed as nicotinuric acid at 100 mg/kg, po administered as single dose measured up to 6 hrs post dose by LC/MS/MS analysis. As to conditions: in vivo. On the set-up: dose 100 mg/kg, time < 6 hr, route oral. The data set is classed as ADME, organism-based. In a few lines: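 Single oral dose to Sprague Dawley rats; plasma collected at 0.25, 0.5, 1, 2, 4 and 6 hr; analytes in plasma quantified by LC/MS/MS.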

Data set [13] addresses T1, Sterol regulatory element-binding protein 2 (Homo sapiens) (UniProt Q12772).
T1 sequence (whole entry): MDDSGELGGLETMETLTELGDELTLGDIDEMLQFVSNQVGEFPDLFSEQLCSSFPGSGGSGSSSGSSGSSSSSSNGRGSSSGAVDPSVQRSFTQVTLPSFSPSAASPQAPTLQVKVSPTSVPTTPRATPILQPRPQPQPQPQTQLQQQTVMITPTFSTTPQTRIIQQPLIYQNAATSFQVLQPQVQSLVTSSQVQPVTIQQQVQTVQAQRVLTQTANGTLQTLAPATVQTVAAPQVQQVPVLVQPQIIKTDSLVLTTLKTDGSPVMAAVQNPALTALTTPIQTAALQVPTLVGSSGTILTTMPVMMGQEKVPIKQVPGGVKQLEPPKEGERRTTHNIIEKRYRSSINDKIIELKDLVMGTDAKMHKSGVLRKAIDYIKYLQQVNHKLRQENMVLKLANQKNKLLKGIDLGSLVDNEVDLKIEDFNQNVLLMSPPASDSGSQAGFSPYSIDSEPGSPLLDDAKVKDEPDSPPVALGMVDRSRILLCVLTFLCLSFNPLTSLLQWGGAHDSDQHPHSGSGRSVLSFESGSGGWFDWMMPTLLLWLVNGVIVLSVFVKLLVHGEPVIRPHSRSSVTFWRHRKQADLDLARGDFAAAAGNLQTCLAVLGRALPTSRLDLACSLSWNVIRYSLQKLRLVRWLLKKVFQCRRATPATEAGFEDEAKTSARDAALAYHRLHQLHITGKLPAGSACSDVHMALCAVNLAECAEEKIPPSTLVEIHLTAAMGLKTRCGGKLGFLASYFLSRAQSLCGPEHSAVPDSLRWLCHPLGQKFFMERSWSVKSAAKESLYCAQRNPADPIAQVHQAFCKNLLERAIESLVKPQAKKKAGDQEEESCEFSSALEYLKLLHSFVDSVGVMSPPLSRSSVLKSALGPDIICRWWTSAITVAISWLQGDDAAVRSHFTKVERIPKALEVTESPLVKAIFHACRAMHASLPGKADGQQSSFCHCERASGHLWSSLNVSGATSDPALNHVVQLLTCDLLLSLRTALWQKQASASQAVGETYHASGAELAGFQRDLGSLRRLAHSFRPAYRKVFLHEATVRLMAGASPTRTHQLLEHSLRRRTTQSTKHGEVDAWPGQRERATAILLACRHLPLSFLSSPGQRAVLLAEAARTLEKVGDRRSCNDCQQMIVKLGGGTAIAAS
Nature of the data set: Inhibition of SREBP2 maturation in human HepG2 cells at 25 to 50 uM after overnight incubation by immunoblot analysis. Type of data set: cell-based. The method, boiled down:
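Human HepG2 cells incubated with compound (25 and 50 µM), alone or together with 10 µM atorvastatin; mature SREBP-2 protein level assessed.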
(In general: In western blotting, separated proteins are transferred to a membrane and probed.)

A short description of data set [14]: Drug metabolism in Sprague-Dawley rat epididymal fat assessed as salicyluric acid formation at 300 mg/kg, po administered for 14 days followed by 7 day washout cycle measured on day 21. The data set is classed as ADME, organism-based, Epididymal fat pad. The following applies: in vivo.
Data set [15] can be described thus: Cmax in Sprague-Dawley rat at 300 mg/kg, po measured up to 24 hrs post dose. The data set is classed as ADME, organism-based. On the set-up: dose 300 mg/kg, route oral. As to conditions: in vivo. In a few lines: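 Single oral dose of 300 mg/kg to Sprague Dawley rats. Plasma collected at 0, 0.5, 1, 2, 4, 8 and 24 hr. Analytes were the parent, the salicylate-linker and linker-DHA metabolites, salicylic acid and salicyluric acid; Cmax and AUClast derived.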

The subject of data set [16] is Liver. Kind of data set: Drug metabolism in Sprague-Dawley rat liver assessed as salicylic acid formation at 300 mg/kg, po administered for 7 days measured 4 hrs post dose on day 7. The following applies: in vivo. Type of data set: ADME, organism-based. The method, boiled down: (§3)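 Male Sprague Dawley rats, groups of 4, dosed orally at 300 mg/kg once daily for 14 days. Animals killed on days 1, 3, 7 and 14, with plasma, brain, epididymal fat, liver and muscle taken 4 hr after dosing. Parent, salicylic acid and salicyluric acid were measured.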

Data set [17] has as its system Muscle tissue. Nature of the data set: Drug metabolism in Sprague-Dawley rat muscle assessed as salicyluric acid formation at 300 mg/kg, po administered for 7 days measured 4 hrs post dose on day 7. The data set is classed as ADME, organism-based. As to conditions: in vivo. In a few lines: as §3
In data set [18] the test system is Liver. Nature of the data set: Drug metabolism in Sprague-Dawley rat liver assessed as salicylic acid formation at 300 mg/kg, po administered for 14 days followed by 7 day washout cycle measured on day 21. Type of data set: ADME, organism-based. As to conditions: in vivo.
In data set [19] the test system is Plasma. Nature of the data set: Drug metabolism in Sprague-Dawley rat plasma assessed as salicylic acid formation at 300 mg/kg, po administered for 14 days followed by 7 day washout cycle measured on day 21. The data set is classed as ADME, organism-based. As to conditions: in vivo.

In the case of `CC/C=C\C/C=C\C/C=C\C/C=C\C/C=C\CCCC(=O)NCCNC(=O)c1cccnc1`, the concentration at 2 h is 13 ng/mL in data set [1] and 7.5 ng/g in [2]. In addition, the Drug metabolism result is “BLD” in data set [3], 279 ng/g in data set [4], 1356 ng/g in [5] and 1387 ng/g in data set [6]. Moreover, the Cmax in [7] was 418 ng/mL; in [8], 35 ng/mL. In addition, the Stability result in [9], in data set [10] and in data set [11] was “Stable” in each case. The AUClast in data set [12] was 3484 ng·h/mL. Besides, in data set [13], the inhibition result was “Dose-dependent effect”.

Consider `CC/C=C\C/C=C\C/C=C\C/C=C\C/C=C\C/C=C\CCC(=O)NCCNC(=O)c1ccccc1O` [EDASALONEXENT], for which the Drug metabolism entry in data set [14] was “metabolite_notdetected”; in data set [16], 235.91 ng/g; in data set [17], 165.21 ng/g; in [18], “metabolite_notdetected”; in data set [19], “metabolite_notdetected”. The molecule further had a Cmax in [15] of 477 ng/mL.
